Experiments:
human TLR8 = molecular target: T1, human TLR8 (Homo sapiens, UniProt Q9NR97); test: Human TLR8-specific reporter gene assay; assay type: cell-based; conditions: HEK293 cells, NF-κB induction
T1 sequence (Q9NR97 27-1041): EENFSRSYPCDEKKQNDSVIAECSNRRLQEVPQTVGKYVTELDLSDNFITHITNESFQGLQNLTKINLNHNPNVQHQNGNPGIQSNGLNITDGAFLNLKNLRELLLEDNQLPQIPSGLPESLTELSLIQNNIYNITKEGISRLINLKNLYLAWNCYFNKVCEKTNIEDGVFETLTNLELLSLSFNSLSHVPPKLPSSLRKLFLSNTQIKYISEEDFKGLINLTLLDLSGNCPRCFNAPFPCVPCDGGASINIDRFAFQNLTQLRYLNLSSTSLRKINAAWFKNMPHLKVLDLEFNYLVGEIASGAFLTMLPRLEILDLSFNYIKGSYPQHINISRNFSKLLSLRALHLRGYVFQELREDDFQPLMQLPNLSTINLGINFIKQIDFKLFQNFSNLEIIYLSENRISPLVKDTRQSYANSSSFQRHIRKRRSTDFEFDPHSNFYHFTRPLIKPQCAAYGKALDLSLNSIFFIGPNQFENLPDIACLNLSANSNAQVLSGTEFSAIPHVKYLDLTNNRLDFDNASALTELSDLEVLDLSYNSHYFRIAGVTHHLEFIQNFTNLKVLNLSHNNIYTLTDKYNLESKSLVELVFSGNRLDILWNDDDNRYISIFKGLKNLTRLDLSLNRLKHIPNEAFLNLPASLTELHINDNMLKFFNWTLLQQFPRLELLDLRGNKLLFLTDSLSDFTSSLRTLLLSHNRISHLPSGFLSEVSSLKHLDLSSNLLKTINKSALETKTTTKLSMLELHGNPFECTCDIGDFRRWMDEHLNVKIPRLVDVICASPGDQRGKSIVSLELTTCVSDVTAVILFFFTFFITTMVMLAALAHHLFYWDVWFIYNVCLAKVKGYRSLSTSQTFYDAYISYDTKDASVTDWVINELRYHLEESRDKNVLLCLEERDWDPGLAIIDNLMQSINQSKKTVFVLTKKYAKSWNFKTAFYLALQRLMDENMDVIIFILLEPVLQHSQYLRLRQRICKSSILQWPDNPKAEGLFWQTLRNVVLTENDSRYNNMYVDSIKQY

[1] = system: natural killer lymphocytes; test: CD69 upregulation by flow cytometry in whole human blood; assay type: cell-based; conditions: overnight 37 °C, CD3–CD56+ cells, Figure 4
Method in brief: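 Heparin-anticoagulated whole blood from healthy volunteers was incubated overnight at 37 °C with graded concentrations of test compound, a TLR7-agonist reference or medium. Cells were stained for 30 min at 37 °C in the dark with CD3-PE, CD56-APC and CD69-PE-Cy7. Erythrocytes were lysed and leukocytes fixed in one step. CD69 was read on CD3⁻CD56⁺ NK cells from 100,000 gated events.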

[2] = Chemical stability of the free base; assay type: physicochemical; conditions: rapid formation of overoxidized 3-ol derivative 5 via autoxidation

hTLR8 Agonistic Activity (EC50) (human TLR8) | Structure (SMILES) | other results
neither 8d nor 8f were active | Nc1nc2ccccc2n1Cc1ccccc1 [Compound 8d, 1-Benzyl-1H-benzo[d]imidazol-2-amine] | –
completely abrogated activity | CCCCOC(=O)n1c(N)nc2ccccc21 [Compound 9, Butyl 2-amino-1H-benzo[d]imidazole-1-carboxylate] | –
abrogated activity | CCCCCn1c(N)nc2c(Cc3ccccc3)cccc21 [Compound 31m, 4-Benzyl-1-pentyl-1H-benzo[d]imidazol-2-amine] | –
abrogated activity | CCCCCn1c(N)nc2c(-c3ccccc3)cccc21 [Compound 31l, 1-Pentyl-4-phenyl-1H-benzo[d]imidazol-2-amine] | –
abrogated activity | CCCCCn1c(N)nc2c(OCc3ccccc3)cccc21 [Compound 35, 4-Benzyloxy-1-pentyl-1H-benzoimidazol-2-ylamine] | –

Second part, the molecule before the results:

Structure (SMILES) | hTLR8 Agonistic Activity (EC50) (human TLR8) | other results
CCCCCn1c(N)nc2c(C)cccc21 [Compound 31a, 4-Methyl-1-pentyl-1H-benzo[d]imidazol-2-amine] | – | CD69 upregulation in NK lymphocytes [1]: complete absence of CD69 upregulation
CCCCCn1c(NC(C)=O)nc2ccccc21 [Compound 10, N-(1-Pentyl-1H-benzo[d]imidazol-2-yl)acetamide] | completely abrogated activity | –
NCc1cccc(Cn2c(N)nc3ccccc32)c1 [Compound 8f, 1-(3-(Aminomethyl)benzyl)-1H-benzo[d]imidazol-2-amine] | neither 8d nor 8f were active | –
CCCCC1C(N)=Nc2ccccc21.Cl (stereo not drawn) [Compound 4] | – | Stability of the compound (free base) [2]: exceedingly unstable

— paper PMC4161153 (Journal of Medicinal Chemistry, 2014)
